Laboratory results: ChEMBL document CHEMBL1765023, “Acetyl analogs of combretastatin A-4: synthesis and biological studies” (Bioorg Med Chem, 2011)
pEC50, pIC50: −log10 of the molar value. Converted amounts (≈) assume the structure as drawn.

Experiments:
RXF 393 = assay: Growth inhibition of human RXF393 cells after 48 hrs by sulforhodamine B assay; assay type: functional; details: RXF 393, 48 h
Procedure, shortened: (§1)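 NCI 60 human cancer cell line screen run at the National Cancer Institute. Cells had 48 h continuous exposure, and proliferation was read by sulforhodamine B staining. GI50 (50% growth inhibition) was taken from dose–response curves.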

B16 = assay: Cytotoxicity against mouse B16 cells by MTT assay; assay type: functional, cell-based
SN12C = assay: Growth inhibition of human SN12C cells after 48 hrs by sulforhodamine B assay; assay type: functional
Procedure, shortened: (§2)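 Tested in the NCI 60 human cancer cell line panel. Cells were exposed continuously for 48 h and proliferation was read by sulforhodamine B staining. GI50 (concentration for 50% growth inhibition), TGI (total growth inhibition) and LC50 were taken from dose–response curves.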

SF-539 = assay: Growth inhibition of human SF539 cells after 48 hrs by sulforhodamine B assay; assay type: functional; details: SF-539, 48 h; procedure, shortened: as §1
UO-31 = assay: Growth inhibition of human UO31 cells after 48 hrs by sulforhodamine B assay; assay type: functional; details: UO-31, 48 h; procedure, shortened: as §2
Mus musculus [1] = assay: Toxicity in DBA2 mouse assessed as change in platelet count at 75 mg/kg, ip QD administered on alternate days for 17 days measured on day 23 relative to control; assay type: organism-based; set-up: dose 75 mg/kg, route intraperitoneal; details: in vivo, 408 h
Procedure, shortened: (§3)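 Healthy female DBA2 mice, 5–7 weeks old, five per group, received 75 mg/kg ip on days 1, 5, 9, 13 and 17. Vehicle was PET (PEG400/ethanol/Tween 80, 6:3:1), 5% glucose and DMSO, with final ethanol 15% and DMSO 10%. Controls received 100 µL vehicle. Body weight was measured every other day. At sacrifice on day 23, blood counts (hematocrit, WBC, granulocytes, platelets) and liver, kidney and spleen appearance and weight were assessed.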

HCT-15 = assay: Growth inhibition of human HCT15 cells after 48 hrs by sulforhodamine B assay; assay type: functional; details: HCT-15, 48 h; procedure, shortened: as §1
Mus musculus [2] = assay: Toxicity in DBA2 mouse assessed as change in color, weight and size in spleen at 75 mg/kg, ip QD administered on alternate days for 17 days measured on day 23 relative to control; assay type: organism-based; set-up: dose 75 mg/kg, route intraperitoneal; details: in vivo, 408 h; procedure, shortened: as §3
OVCAR-4 = assay: Growth inhibition of human OVCAR4 cells after 48 hrs by sulforhodamine B assay; assay type: functional; details: OVCAR-4, 48 h; procedure, shortened: as §1
[3] = Ratio of EC50 for microtubule depolymerization in […] cells to IC50 for human MDA-MB-435 cells
M14 = assay: Growth inhibition of human M14 cells after 48 hrs by sulforhodamine B assay; assay type: functional; details: M14, 48 h; procedure, shortened: as §1
NCI-H23 = assay: Growth inhibition of human NCI-H23 cells after 48 hrs by sulforhodamine B assay; assay type: functional; details: NCI-H23, 48 h; procedure, shortened: as §1
NCI-H522 = assay: Growth inhibition of human NCI-H522 cells after 48 hrs by sulforhodamine B assay; assay type: functional; details: NCI-H522, 48 h; procedure, shortened: as §1
MDA-MB-435 = assay: Growth inhibition of human MDA-MB-435 cells after 48 hrs by sulforhodamine B assay; assay type: functional; details: MDA-MB-435, 48 h; procedure, shortened: as §1
UACC-62 = assay: Growth inhibition of human UACC62 cells after 48 hrs by sulforhodamine B assay; assay type: functional; details: UACC-62, 48 h; procedure, shortened: as §2
SNB-75 = assay: Growth inhibition of human SNB75 cells after 48 hrs by sulforhodamine B assay; assay type: functional; details: SNB-75, 48 h; procedure, shortened: as §2
EKVX = assay: Growth inhibition of human EKVX cells after 48 hrs by sulforhodamine B assay; assay type: functional; procedure, shortened: as §1
[4] = Solubility of the compound in water by multiscreen solubility; assay type: physicochemical
Procedure, shortened: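 Aqueous solubility was measured with a modified Multiscreen Solubility filter-plate protocol. The assay ceiling is 500 µM, and two independent experiments were run.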

IGROV-1 = assay: Growth inhibition of human IGROV1 cells after 48 hrs by sulforhodamine B assay; assay type: functional; details: IGROV-1, 48 h; procedure, shortened: as §1
TK-10 = assay: Growth inhibition of human TK10 cells after 48 hrs by sulforhodamine B assay; assay type: functional; details: TK-10, 48 h; procedure, shortened: as §2
[5] = Growth inhibition of human NCI-ADR-RES cells after 48 hrs by sulforhodamine B assay; assay type: functional; procedure, shortened: as §1
MDA-MB-231 = assay: Growth inhibition of human MDA-MB-231 cells after 48 hrs by sulforhodamine B assay; assay type: functional; details: MDA-MB-231, 48 h; procedure, shortened: as §1
OVCAR-8 = assay: Growth inhibition of human OVCAR8 cells after 48 hrs by sulforhodamine B assay; assay type: functional; details: OVCAR-8, 48 h; procedure, shortened: as §1
HOP-92 = assay: Growth inhibition of human HOP92 cells after 48 hrs by sulforhodamine B assay; assay type: functional; details: HOP-92, 48 h; procedure, shortened: as §1
U-251 = assay: Growth inhibition of human U251 cells after 48 hrs by sulforhodamine B assay; assay type: functional; details: U-251, 48 h; procedure, shortened: as §2
A549 = assay: Growth inhibition of human A549 cells after 48 hrs by sulforhodamine B assay; assay type: functional; details: A549, 48 h; procedure, shortened: as §1
ACHN = assay: Growth inhibition of human ACHN cells after 48 hrs by sulforhodamine B assay; assay type: functional; procedure, shortened: as §1
Mus musculus [6] = assay: Toxicity in DBA2 mouse assessed as change in color, weight and size in liver at 75 mg/kg, ip QD administered on alternate days for 17 days measured on day 23 relative to control; assay type: organism-based; set-up: dose 75 mg/kg, route intraperitoneal; details: in vivo, 408 h; procedure, shortened: as §3
LOX IMVI = assay: Growth inhibition of human LOXIMVI cells after 48 hrs by sulforhodamine B assay; assay type: functional; procedure, shortened: as §1
CCRF-CEM = assay: Growth inhibition of human CCRF-CEM cells after 48 hrs by sulforhodamine B assay; assay type: functional; procedure, shortened: as §1
MOLT-4 = assay: Growth inhibition of human MOLT4 cells after 48 hrs by sulforhodamine B assay; assay type: functional; details: MOLT-4, 48 h; procedure, shortened: as §1
SW-620 = assay: Growth inhibition of human SW620 cells after 48 hrs by sulforhodamine B assay; assay type: functional; details: SW-620, 48 h; procedure, shortened: as §2
[7] = Induction of microtubule depolymerization in […] cells for 18 hrs by indirect immunofluorescence microscopic analysis; assay type: cell-based
Procedure, shortened: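 Uses A-10 cells, a non-transformed line that arrests in interphase under microtubule-targeting agents. Cells were treated for 18 h and interphase microtubules were visualized by indirect immunofluorescence microscopy, with vehicle-treated controls. Depolymerization was screened at concentrations below 30 µM. For EC50, a range of concentrations was tested, and EC50 is the concentration causing 50% loss of cellular microtubules by microscopy.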

OVCAR-3 = assay: Growth inhibition of human OVCAR3 cells after 48 hrs by sulforhodamine B assay; assay type: functional; details: OVCAR-3, 48 h; procedure, shortened: as §1

Compound: COc1ccc(/C=C(/C(C)=O)c2cc(OC)c(OC)c(OC)c2)cc1O
- GI50 (RXF 393): 219 nM
- pIC50 (B16): 5.46
- GI50 (SN12C): 776 nM
- TGI (SN12C; read-out: pTGI): > 100000 nM
- GI50 (SF-539): 302 nM
- TGI (SF-539; read-out: pTGI): > 100000 nM
- GI50 (UO-31): 575 nM
- TGI (UO-31; read-out: pTGI): > 100000 nM
- Activity (Mus musculus [1]): Non-toxic
- GI50 (HCT-15): 398 nM
- TGI (HCT-15; read-out: pTGI): > 100000 nM
- Activity (Mus musculus [2]): Non-toxic
- GI50 (OVCAR-4): 933 nM
- TGI (OVCAR-4; read-out: pTGI): > 100000 nM
- Ratio [3]: 10
- GI50 (M14): 209 nM
- TGI (M14; read-out: pTGI): > 100000 nM
- GI50 (NCI-H23): 355 nM
- TGI (NCI-H23; read-out: pTGI): > 100000 nM
- GI50 (NCI-H522): 135 nM
- TGI (NCI-H522; read-out: pTGI (converted)): 537 nM
- GI50 (MDA-MB-435): 25.7 nM
- TGI (MDA-MB-435; read-out: pTGI (converted)): 75.9 nM
- GI50 (UACC-62): 151 nM
- TGI (UACC-62; read-out: pTGI): > 100000 nM
- GI50 (SNB-75): 257 nM
- TGI (SNB-75; read-out: pTGI): > 100000 nM
- GI50 (EKVX): 5250 nM
- TGI (EKVX; read-out: pTGI): > 100000 nM
- solubility [4]: 456 µM (≈ 163 µg/mL)
- GI50 (IGROV-1): 316 nM
- TGI (IGROV-1; read-out: pTGI): > 100000 nM
- GI50 (TK-10): 18200 nM
- TGI (TK-10; read-out: pTGI): > 100000 nM
- GI50 [5]: 110 nM
- GI50 (MDA-MB-231): 575 nM
- TGI (MDA-MB-231; read-out: pTGI): > 100000 nM
- GI50 (OVCAR-8): 372 nM
- TGI (OVCAR-8; read-out: pTGI): > 100000 nM
- GI50 (HOP-92): 3310 nM
- TGI (HOP-92; read-out: pTGI): > 100000 nM
- GI50 (U-251): 324 nM
- TGI (U-251; read-out: pTGI): > 100000 nM
- GI50 (A549): 468 nM
- TGI (A549; read-out: pTGI): > 100000 nM
- GI50 (ACHN): 1230 nM
- TGI (ACHN; read-out: pTGI): > 100000 nM
- Activity (Mus musculus [6]): Non-toxic
- GI50 (LOX IMVI): 417 nM
- TGI (LOX IMVI; read-out: pTGI): > 100000 nM
- GI50 (CCRF-CEM): 398 nM
- TGI (CCRF-CEM; read-out: pTGI): > 100000 nM
- GI50 (MOLT-4): 316 nM
- TGI (MOLT-4; read-out: pTGI): > 100000 nM
- GI50 (SW-620): 91.2 nM
- TGI (SW-620; read-out: pTGI (converted)): 53700 nM
- pEC50 [7]: 5.74
- GI50 (OVCAR-3): 95.5 nM
- TGI (OVCAR-3; read-out: pTGI (converted)): 355 nM
